# TRPC6 inh: mouse TRPC6 channel inhibition; B-score at 10 µM; actives 1.1% (n = 310,000); HEK293-TRPC6, membrane potential dye, ACh-evoked depolarization; active compounds read low; Q61143;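 active = B-score under library mean minus 3 SD, initial fluorescence not abnormally high, positive integrated signal ratio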;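 note: B-score derived from integrated fluorescence ratio over the kinetic read; more negative B-score means stronger inhibition of depolarization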
# TRPC6 activator: activators of mouse TRPC6 channel | Q61143 | HEK293-TRPC6 membrane potential dye fluorescence; active compounds read high | B-score at 10 µM | actives 0.13% (n = 310,000);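 active = B-score of the integrated fluorescence ratio above library mean plus 3 SD, and starting fluorescence ratio within library mean plus 5 SD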;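 note: higher score means more depolarization so channel activation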
# TRPC4 inh: blocks the mouse TRPC4 cation channel. HEK293 TRPC4beta/mu-opioid, DAMGO-evoked Fluo4 calcium flux; active compounds read low. B-score at 10 µM. actives 0.39% (n = 300,000). AID 2247;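 active = B-score over 3 SD under the library average, no early fluorescence shift, positive overall ratio signal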
#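 Material: HEK293 cells with stable TRPC4beta plus mu-opioid receptor expression / Probe or stimulus: DAMGO in two steps, submaximal then maximal / Compound: single concentration per test compound / Technique: kinetic Fluo4 fluorescence imaging of calcium influx / Read-out: per-well B score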
# TRPC4 act: activators of mouse TRPC4 channel. HEK293 TRPC4beta/mu-opioid, Fluo4 calcium fluorescence; active compounds read high. AID 2237. actives 0.49% (n = 310,000). Q9QUQ5. B-score at 10 µM;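 active = B-score above 5 SD of library B-scores, and initial fluorescence ratio not above library mean plus 5 SD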;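 note: positive B-score marks a calcium rise read as TRPC4 activation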
#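 Incubation: 45 min room-temperature Fluo4 loading, 110 s read / System: HEK293 cells stably co-expressing mouse TRPC4beta and mu-opioid receptor / Signal: Fluo4 fluorescence, kinetic / Control set: buffer (low) and maximal DAMGO (high) / Measure: integrated baseline-normalised fluorescence ratio, converted to per-well B score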
# Kir21 block: Kir2.1 (mouse) channel inhibition; P35561; HEK293-Kir2.1, FluxOR thallium flux fluorescence; active compounds read low; B-score at 10 µM; actives 0.85% (n = 310,000); AID 1672;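 active = fluorescence ratio B-score at or below minus 3 SD of library scores, with starting-brightness B-score within 2 SD, cut at about -4.2 in these data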;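 note: channel flux triggered by added potassium and thallium sulfate stimulus; B-score of peak minus minimum fluorescence over baseline after thallium stimulus; more negative B-score means stronger Kir2.1 block with less thallium influx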
# TRPC4 PAM: TRPC4 (mouse) allosteric potentiation; B-score at 10 µM; AID 2227; HEK293 TRPC4beta/mu-opioid, DAMGO EC20, Fluo-4 Ca2+ flux; active compounds read high; actives 0.42% (n = 310,000); Q9QUQ5;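 active = B-score of calcium response area above 5 SD of library B-scores, with initial fluorescence ratio within 5 SD of library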
# TRPC4 sel inh 2: second check of whether TRPC6 inhibitors also affect mouse TRPC4; actives 42% (n = 920); HEK293 TRPC4/MOR, membrane potential dye fluorescence; channel activated by saturating DAMGO dose; shares compounds with TRPC6 inh; inhibition, % at 10 µM;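 active = compounds whose fluorescence signal differed from control wells by over 3 SD, either direction, in both duplicate plates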
# TRPC4 spec: tests whether TRPC6 inhibitors also affect mouse TRPC4. activity change, negative = inhibition, % at 10 µM. AID 2777. shares compounds with TRPC6 inh. HEK293 TRPC4/mu-opioid, membrane potential fluorescence. actives 61% (n = 920);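 active = rise or fall in signal beyond 3 SD of buffer-only wells in both replicate plates, either sign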;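 note: integrated kinetic ratio of fluorescence range over baseline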
# HEK293 MPD ctr 2-1: second counter-screen for TRPC6 inhibitors: parental HEK293 cells | signal change vs control, % at 10 µM | AID 2779 | actives 31% (n = 920) | parental HEK293 membrane potential dye fluorescence; maximal acetylcholine challenge after compound addition | shares compounds with TRPC6 inh;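 active = membrane potential signal moving either way by over 3 SD of the maximum-effect control, in both duplicate plates, meaning non-specific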
# HEK293 MPD ctr-1: checks TRPC6 inhibitor effects in parental HEK293 cells. shares compounds with TRPC6 inh. parental HEK293 membrane potential dye fluorescence. membrane potential signal change, % at 10 µM. actives 60% (n = 920). AID 2780;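 active = membrane potential signal shifting up or down by more than 3 SD of buffer-only wells, on both duplicate plates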
# HEK293 MPD ctr-2: checks TRPC6 modulator effects in parental HEK293 cells. shares compounds with TRPC6 inh. membrane potential dye fluorescence. membrane potential signal change, % at 10 µM. actives 51% (n = 2,400);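 active = membrane potential signal moves up or down beyond 5 SD from buffer-only wells, on both duplicate plates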
# HEK293 MPD ctr 2-2: second counter-screen for TRPC6 modulators: effect in parental HEK293 cells. shares compounds with TRPC6 inh. membrane potential dye fluorescence; after compound, maximal acetylcholine stimulation. inhibition, % at 10 µM. actives 14% (n = 2,400);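 active = membrane potential signal drops by more than 5 SD from the mean control signal, in both duplicate plates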
# TRPC4/MOR mod: mouse TRPC4 off-target activity of TRPC6 modulators; shares compounds with TRPC6 inh; HEK293 TRPC4/mu-opioid, membrane potential fluorescence; percent change from control (negative = decrease, positive = increase), % at 10 µM; actives 69% (n = 2,400); AID 488927;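 active = membrane potential signal moved up or down beyond 5 SD of buffer control wells, in both duplicate plates, actives on both sides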
# TRPC4 ctr inh 2: mouse TRPC4 off-target activity of TRPC6 modulators, second screen; shares compounds with TRPC6 inh; HEK293 TRPC4/mu-opioid, membrane potential dye fluorescence; stimulated with maximal-effect DAMGO; inhibition, % at 10 µM; actives 55% (n = 2,400);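 active = drop in membrane potential signal beyond 5 SD of the control wells in both duplicate plates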;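 note: TRPC4 counter screen for TRPC6 hits run under conditions tuned for TRPC6 not TRPC4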
# TRPC6 block conf: confirmation of mouse TRPC6 inhibitors; inhibition, % at 10 µM; HEK293-TRPC6, membrane potential dye, ACh-evoked depolarization; shares compounds with TRPC6 inh; actives 43% (n = 3,300);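 active = fluorescence ratio falls more than 5 SD below the full-stimulation control mean, in both duplicate runs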;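 note: integrated fluorescence ratio of peak minus minimum over baseline after agonist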
# TRPC6 act confirm: confirmation of mouse TRPC6 activators. shares compounds with TRPC6 inh. HEK293-TRPC6 membrane potential dye fluorescence, FDSS. activation, % at 10 µM. actives 11% (n = 2,800). AID 488961;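 active = ratio signal rise beyond 5 SD above unstimulated control wells' mean, seen in both duplicate runs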
# Numbers stand for hits; n = inactive; x = no result given. Rows were chosen to be rich in hits. Some 2.9% of all compounds tested hit in one or more screens of this group.
SMILES,TRPC6 inh,TRPC6 activator,TRPC4 inh,TRPC4 act,Kir21 block,TRPC4 PAM,HEK293 MPD ctr-2,HEK293 MPD ctr 2-2,TRPC4/MOR mod,TRPC4 ctr inh 2,TRPC6 block conf,TRPC6 act confirm,others
COc1ccc(C(=O)C2CCCN(C3CSCCSC3)C2)cc1OC (stereo not given),-7.66,n,n,167,n,n,n,83.0%,59.0%,35.5%,72.5%,n,
CCCCCCCSc1cc(OC)c(CCNC)cc1OC,-5.09,n,n,n,-9.82,n,n,n,n,49.5%,43.0%,n,
Clc1ccc2[nH]c3c(c2c1)CCNC3,-5.3,n,n,n,n,n,n,n,n,35%,n,n,
CC[n+]1c(/C=C/C=C/c2ccc(N(C)C)cc2)sc2ccccc21,n,n,n,n,n,n,x,x,x,x,x,x,
c1ccc(-c2ccc(-c3n(-c4ccccn4)c4ccccc4[n+]3-c3ccccn3)cc2)cc1,n,n,n,n,n,n,x,x,x,x,x,x,
C[C@@H]1C[C@H]2OC(=O)C3(CO3)[C@H]2[C@H](O)[C@]2(C)C(=O)C3OC3[C@@H]12 (stereo not given in full),n,n,n,n,n,n,x,x,x,x,x,x,
O=[N+]([O-])c1ccc2nc(N3CCNCC3)ccc2c1,-5.01,n,n,n,n,n,-217.5%,n,-38.0%,42.5%,n,n,
COc1cccc(O)c1CN1CCCC(C(=O)c2ccccc2SC)C1 (stereo not given),-5.6,n,n,n,n,n,192%,n,26%,54%,n,x,
CCOc1cc2c(cc1OCC)-n1cccc1C(c1cccc(OCC)c1O)NC2 (stereo not given),n,n,n,n,n,n,x,x,x,x,x,x,
CCCC[N+]12CCC(CC1)C(=C(c1ccccc1)c1ccccc1)C2,n,n,n,n,n,n,x,x,x,x,x,x,
COc1ccc(Cc2c(O)[nH]c(=O)[nH]c2=O)c(OC)c1,n,16.2,n,n,n,n,n,n,n,n,n,n,
O=C1OC(c2ccc([N+](=O)[O-])cc2)=N/C1=C/N1CC2CC(C1)c1cccc(=O)n1C2 (stereo not given),n,37,n,96,n,n,272%,102%,57%,31%,x,124%,
Cc1ccc(C2CC3CCC(C2)N3Cc2ccccc2F)cc1 (stereo not given),n,13,n,n,n,n,127%,n,49%,42%,n,58%,
Fc1ccc(C[n+]2c(-c3ccccc3)cc(-c3ccccc3)cc2-c2ccccc2)cc1,-6.9,n,n,n,-9.3,n,x,x,x,x,56%,n,TRPC4 sel inh 2=75%;TRPC4 spec=4.2%;HEK293 MPD ctr 2-1=232%;HEK293 MPD ctr-1=3.5%
